# Screens deposited in PubChem BioAssay by The Scripps Research Institute Molecular Screening Center.
# Rows were chosen to be rich in hits. Some 3.9% of all compounds tested hit in one or more screens of this group.
# TAAR1 agonist = human TAAR1 agonism; activation, % at 3 µM; CHO RD-HGA16 TAAR1, Fluo-8 calcium fluorescence; vehicle wells 0%, saturating PEA agonist 100%; 360,000 compounds, 0.99% hits;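 active = activation above the mean activation of all test compounds in the run plus 3 SD, cut at about 38% in these data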
# Target sequence (Q96RJ0 whole entry, looked up): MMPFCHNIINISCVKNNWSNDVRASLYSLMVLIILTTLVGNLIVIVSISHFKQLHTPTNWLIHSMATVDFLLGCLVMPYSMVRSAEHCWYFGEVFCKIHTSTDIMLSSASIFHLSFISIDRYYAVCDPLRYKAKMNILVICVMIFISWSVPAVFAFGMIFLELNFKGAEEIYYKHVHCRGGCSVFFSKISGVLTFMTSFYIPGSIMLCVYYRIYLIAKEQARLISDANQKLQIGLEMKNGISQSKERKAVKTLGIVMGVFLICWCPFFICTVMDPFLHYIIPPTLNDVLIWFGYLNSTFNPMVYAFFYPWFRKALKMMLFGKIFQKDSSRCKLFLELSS
#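 Test system: RD-HGA16 (CHO) cells co-expressing Gα16 and hTAAR1 / Benchmarks: DMSO vehicle as 0%, PEA at EC100 as 100% / Repeats: no replicates (n 1) / Measure: % activation from peak over basal fluorescence ratio, DMSO-to-PEA scaled / Timing: 17-24 h plating, Fluo-8 75 min 37 °C, 30 min RT / Technique: kinetic Fluo-8 calcium fluorescence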
# OX1R antag-1 = OX1R (human) antagonism; O43613; OX1R-expressing cells, FRET antagonist read-out; inhibition, % at 6.6 µM; 330,000 compounds, 1.8% hits; in the data active = inhibition mostly above about 38%, no sharp cut-off; inactive = mostly below about 40%;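 also: 0% = agonist challenge alone and 100% = reference antagonist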
# OX1R antag-2 = blocks the human orexin 1 receptor; CHO/OX1R cells, Fluo-8 calcium fluorescence, orexin A; AID 434989; inhibition, % at 5 µM; 330,000 compounds, 0.43% hits; O43613;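 active = inhibition above its plate's threshold, mean inhibition of all tested compounds on the plate plus 3 SD, cut at about 37% in these data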;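 also: 0% = orexin A challenge wells and 100% = SB-334867-A antagonist wells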
# TAAR1 antagonist = human TAAR1 antagonism. Q96RJ0. 360,000 compounds, 1.5% hits. CHO RD-HGA16 TAAR1, Fluo-8 calcium fluorescence, antagonist. inhibition, % at 3 µM;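 active = inhibition above a per-plate cutoff, the mean inhibition of test compounds on that plate plus 3 SD, cut at about 49% in these data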;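 also: 0% = DMSO plus EC80 beta-PEA response and 100% = DMSO alone without agonist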
#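 System: CHO RD-HGA16 cells bearing hTAAR1. Reagent: EC80 β-phenethylamine stimulus. Schedule: seeding 17-24 h prior, 75-min 37 °C, 30-min RT dye loading. Signal: Fluo-8 intracellular calcium dye fluorescence, real-time kinetic reads. Read-out: % inhibition from peak post-agonist over basal fluorescence ratio. Benchmarks: vehicle wells and EC80 agonist wells. Replicates: n of 1.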
# CHO parental Ca = counter-screen: ATP calcium response change in parental CHO cells. parental CHO-K1, ATP-induced calcium, Fluo-8 fluorescence. inhibition, % at 5.6 µM. 330,000 compounds, 0.63% hits. AID 463079;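 active = inhibition above that plate's mean sample inhibition plus 3 SD, cut at about 26% in these data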;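 also: 0% = ATP-challenged DMSO wells and 100% = DMSO wells without ATP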
#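 test system = CHO parental line | reagent = ATP stimulus | measured by = intracellular calcium via Fluo-8 no-wash fluorescent dye | control set = ATP and no-ATP DMSO wells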
# * marks the source's active call; other numbers are inactive results; . = no result shown.
SMILES,TAAR1 agonist,OX1R antag-1,OX1R antag-2,TAAR1 antagonist,CHO parental Ca
CC(/C=N/NC(=O)c1ccc(Br)cc1)=C\c1ccccc1,0.2,9.1,0.8,-16.5,65.9*
O=C(Cn1cnc2ccccc21)N/N=C/C(Br)=C/c1ccccc1,14.8,7.1,11.5,49.1*,8.2
COc1ccc(-c2cc(NC=O)c3ncc(-c4cccc(OC)c4)n3c2)cc1,9.2,.,.,59.2*,.
O=C(NC1CCCC1)C1C(c2ccc(C(F)(F)F)cc2)=Nc2ccccc2N1C(=O)c1cc2ccccc2[nH]1 (stereo not given),-2.7,.,.,-11.8,.
O=C(NCc1ccc(F)cc1)c1cc(-c2ccco2)on1,37.7*,2.4,37.6,20.3,31.6*
O=C(C(=O)N1CCN(S(=O)(=O)c2ccc(Cl)cc2)CC1)c1cccc(C(F)(F)F)c1,-0.1,.,.,-12.3,.
Cc1cc(C)cc(NC(=O)c2ccc(Cn3nc(C)c(Cl)c3C)o2)c1,28.6,15.4,8.0,54.4*,-8.3
COc1ccc(/C=N/Nc2ncnc(Cl)c2N)cc1OC,-0.1,55.7*,-3.7,1.5,-3.2
Cn1cc(CNCc2ccc(OC(F)(F)F)cc2)c(-c2ccc3c(c2)OCCO3)n1,8.5,33.3,16.2,-13.1,40.4*
CC(=O)c1c(C)[nH]c(C(=O)OCC(=O)Nc2cccc(S(=O)(=O)N(C)C)c2)c1C,3.2,-12.6,-22.5,28.2,-5.3
O=S(=O)(c1ccc(SCCOc2ccc(Cl)cc2)nc1)N1CCCC1,0.4,-5.9,1.6,-10.2,30.0*
CC(=O)C1=CCC(c2ccc(C)o2)N(S(=O)(=O)c2ccc(C)cc2)C1 (stereo not given),-2.8,.,.,-16.1,.
Cn1cc(CNCc2cn[nH]c2-c2ccc(F)cc2)c(-c2ccc3c(c2)OCCO3)n1,2.6,10.0,-30.4,5.1,-9.5
N#C/C(=N\Nc1ccc(Cl)c(Cl)c1)C(=O)C1CC1,8.0,49.5*,17.0,-27.2,25.3
COc1ccc(CCN2C(=O)COc3ccccc3C2C(=O)NC(C)(C)C)cc1OC (stereo not given),3.9,.,.,-13.1,.
COc1ccc(-c2n[nH]c(C)c2-c2ccc(Cl)cc2)c(O)c1,0.7,21.0,39.2,10.4,98.3*
COc1ccc(NC(=O)[C@@H]2O[C@H](CO)[C@H](O)[C@H](O)[C@H]2O)cc1F,0.8,.,.,5.5,.
CSc1ccc(CCNC(=O)c2ccc(CS(=O)Cc3ccccc3Cl)o2)cc1 (stereo not given),14.1,15.3,-7.4,47.1,-23.3
Cn1c(N)c(C(=O)CSc2nnnn2-c2ccccc2)c(=O)n(C)c1=O,0.4,4.6,-1.2,-18.4,2.0
Cc1ccc(S(=O)(=O)N2CCN(C(=O)COC(=O)CCOc3cc(C)ccc3C)CC2)cc1,8.1,21.8,1.1,36.3,57.9*
O=C(Nc1ccc(F)cc1F)c1cc(-c2ccco2)on1,9.0,4.5,-21.0,16.4,34.9*
CC(=O)C1=CCC(c2ccccc2Cl)N(S(=O)(=O)c2ccc(C)cc2)C1 (stereo not given),-1.1,.,.,-29.8,.
Nc1ccc(Sc2cnn(-c3ccccc3)c(=O)c2Cl)cc1,2.6,23.1,0.7,-10.5,-2.9
Cc1cc2nc(C3CCCN(C(=O)NCc4ccccc4)C3)[nH]c2cc1C (stereo not given),3.4,60.6*,-17.7,-1.5,-16.4
COc1ccc(OC)c(NC(=O)Nc2nc(C(N)CCc3ccccc3)cs2)c1 (stereo not given),36.6,.,.,40.7,.
SMILES,TAAR1 agonist,OX1R antag-1,OX1R antag-2,TAAR1 antagonist,CHO parental Ca
Fc1ccccc1OCCSc1nnnn1-c1ccccc1,7.5,14.3,-24.9,6.8,-10.3
Cc1cccc(C)c1NC(=O)C1(C)CN(S(C)(=O)=O)CC(=O)N1CCc1c[nH]c2ccccc12 (stereo not given),2.6,.,.,2.9,.
CN1CCc2c(sc(NC(=O)c3ccc(S(=O)(=O)N4CCc5ccccc54)cc3)c2C(N)=O)C1,27.2,23.1,-1.4,50.0*,-4.1
Cc1cc(C(F)(F)F)c(C#N)c(SCC(=O)Nc2nc3ccccc3s2)n1,10.6,73.5*,21.9,-1.7,-10.8
O=c1c2ccccc2nnn1Cc1ccco1,0.8,.,.,-9.8,.
COc1ccc(C2c3c(-c4ccccc4O)n[nH]c3C(=O)N2CCc2ccc(OC)c(OC)c2)cc1 (stereo not given),13.9,3.1,-32.3,21.6,-27.6
CSc1cccc(N2CC(C(=O)N(Cc3nnc(-c4ccccc4Cl)o3)C3CC3)CC2=O)c1 (stereo not given),8.1,58.3*,5.4,25.1,-10.0
Cc1ccc(S(=O)(=O)N2CCCCC2)cc1NC(=O)CSc1ncnc2ccccc12,1.4,4.9,-37.8,18.9,-25.6
C/C(=N\NC(=O)c1ccc(Br)cc1)C1C(=O)c2ccccc2C1=O,1.9,55.4*,-1.4,11.4,-2.5
Cc1cc(C(C)(C)C)oc1C(=O)N(CC(=O)NC1CCCC1)Cc1ccccc1,26.1,13.7,7.5,32.5,-12.0
